Measured values taken from ChEMBL document CHEMBL3875169, “Synthesis, in vitro anticancer and antibacterial activities and in silico studies of new 4-substituted 1,2,3-triazole-coumarin hybrids” (Eur J Med Chem, 2016).

Columns and labels:
[1] = Growth inhibition of human SW620 cells after 72 hrs by MTT assay; assay type: functional, cell-based; conditions: SW-620, 72 h
How it was run: (§1)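 Monolayers in DMEM with 10% FBS, 2 mM L-glutamine and penicillin/streptomycin, 37 °C, 5% CO2; 5000 cells/well seeded day 0. Compounds added as five 10-fold dilutions (0.01–100 µM), DMSO ≤0.1%, for 72 h. MTT absorbance converted to percentage growth (NIH formulas); IC50 by linear regression between bracketing concentrations, highest concentration reported with ">" when not reached. Quadruplicate points, three experiments.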

[2] = Growth inhibition of human CFPAC-1 cells after 72 hrs by MTT assay; assay type: functional, cell-based; conditions: CFPAC-1, 72 h; how it was run: as §1
[3] = tested on: HepG2; assay: Selectivity index, ratio of IC50 for […] cells to IC50 for human HepG2 cells; assay type: functional
[4] = Induction of apoptosis in human HepG2 cells assessed as early apoptotic cells at 2 times antiproliferative IC50 after 48 hrs by Annexin-V FITC/propidium iodide staining based fluorescence microscopic method (reference value: 0.6%); assay type: functional
[5] = Growth inhibition of human HepG2 cells after 72 hrs by MTT assay; assay type: functional, cell-based; conditions: HepG2, 72 h; how it was run: as §1
[6] = Induction of apoptosis in human HepG2 cells assessed as viable cells at 2 times antiproliferative IC50 after 48 hrs by Annexin-V FITC/propidium iodide staining based fluorescence microscopic method (reference value: 94.2%); assay type: functional
[7] = Induction of apoptosis in human HepG2 cells assessed as late apoptotic cells at 2 times antiproliferative IC50 after 48 hrs by Annexin-V FITC/propidium iodide staining based fluorescence microscopic method (reference value: 0%); assay type: functional
[8] = Growth inhibition of human A549 cells after 72 hrs by MTT assay; assay type: functional, cell-based; conditions: A549, 72 h; how it was run: as §1
[9] = Growth inhibition of human HeLa cells after 72 hrs by MTT assay; assay type: functional, cell-based; how it was run: as §1
[10] = Induction of apoptosis in human HepG2 cells assessed as secondary necrotic cells at 2 times antiproliferative IC50 after 48 hrs by Annexin-V FITC/propidium iodide staining based fluorescence microscopic method (reference value: 5.2%); assay type: functional

O=c1cc(Cn2cc(Cn3ccc4cc(I)ccc43)nn2)c2ccc(O)cc2o1
IC50 [1]: 34.3 µM
IC50 [2]: 29.9 µM
Ratio IC50 [3]: 3
Activity [4]: 5.8%
IC50 [5]: 8.57 µM
Activity [6]: 85%
Activity [7]: 9.2%
IC50 [8]: 28.6 µM
IC50 [9]: 14.2 µM
Activity [10]: 0%
